DAGLB inh = diacylglycerol lipase beta (human) inhibition; 0.059% of 340,000 active; HEK293T DAGLB membrane lysate, EnzChek fluorogenic substrate; Q8NCG7; inhibition, % at 5.17 µM; in the data active = inhibition above about 34%;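 also: 0% = enzyme with vehicle and 100% = wells lacking enzyme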
rCAG binder = r(CAG) repeat RNA binding; 1.3% of 370,000 active; TO-PRO-1 dye displacement fluorescence; inhibition, % at 3 µM;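 active = inhibition above the plate cutoff, the mean of all test compounds on that plate plus 3 SD, cut at about 35% in these data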;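 also: 0% = DMSO alone and 100% = 100 µM mitoxantrone as full dye displacement; higher means more dye released from RNA so lower well fluorescence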
mABHD4 FP = inhibitors of mouse ABHD4; 0.54% of 370,000 active; purified mABHD4, FP-Rh probe fluorescence polarization; inhibition, % at 8.92 µM; Q8VD66;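 active = inhibition exceeding the mean over every tested compound plus 3 SD, cut at about 30% in these data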;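 also: 0% = plate median of compound wells and 100% = S159A mutant with DMSO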
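Doses – 8.92 µM, single dose · Material – wild-type mouse ABHD4 protein · Replication – single well per compound (singlicate) · Measure – percent inhibition of probe binding, normalized to plate controls · Schedule – 45 min compound pre-incubation plus 60 min probe step, 25 °C · Detection – fluorescence polarization with parallel and perpendicular emission, 525/598 nm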
HTRA1 inhibitor = inhibitors of human serine peptidase HTRA1; Q92743; recombinant HTRA1, FP-rhodamine activity-based probe, fluorescence polarization; inhibition, % at 5.96 µM; 0.5% of 340,000 active; AID 504803; in the data active = inhibition above about 36%;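 also: 0% = enzyme with DMSO and 100% = wells lacking enzyme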
Target sequence (Q92743 whole entry, looked up): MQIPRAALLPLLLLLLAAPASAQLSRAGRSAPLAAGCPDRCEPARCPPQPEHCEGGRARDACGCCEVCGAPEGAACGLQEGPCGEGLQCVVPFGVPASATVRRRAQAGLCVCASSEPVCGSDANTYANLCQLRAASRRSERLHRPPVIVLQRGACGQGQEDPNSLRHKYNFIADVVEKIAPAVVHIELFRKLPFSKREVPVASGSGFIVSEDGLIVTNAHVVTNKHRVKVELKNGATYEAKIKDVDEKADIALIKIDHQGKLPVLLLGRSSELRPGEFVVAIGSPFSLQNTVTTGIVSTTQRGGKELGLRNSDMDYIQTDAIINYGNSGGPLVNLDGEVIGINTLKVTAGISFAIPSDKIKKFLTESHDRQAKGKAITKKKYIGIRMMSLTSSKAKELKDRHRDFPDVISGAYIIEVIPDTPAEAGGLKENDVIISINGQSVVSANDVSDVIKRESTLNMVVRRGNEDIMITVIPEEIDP
PRMT1 inh = blocks human protein arginine methyltransferase 1; inhibition, % at 2.79 µM; recombinant PRMT1, activity-based probe fluorescence polarization; Q99873; 1.3% of 370,000 active;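 active = inhibition above about 21% made by adding two undisclosed values, limit read from the data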
LEDGF integ inh = blocks HIV-1 LEDGF/p75-dependent DNA integration | TR-FRET IN-LEDGF/p75 DNA integration, Eu/Cy5 | inhibition, % at 3.7 µM | 0.64% of 370,000 active | AID 743269;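 active = inhibition above the screen-wide mean plus 3 SD, cut at about 13% in these data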;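 also: signal is the Cy5 over europium emission ratio at 671 and 618 nm; 0% = plate median of compound wells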
rCAG binder conf = r(CAG) RNA repeat binding, confirmation; shares compounds with rCAG binder; TO-PRO-1 dye displacement fluorescence; inhibition, % at 3 µM; 70% of 4,300 active;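 active = inhibition above a per-plate cutoff, the mean inhibition of sample wells plus 3 SD, cut at about 35% in these data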;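 also: loss of TO-PRO-1 fluorescence as compound displaces dye from 1x1 AA loop RNA; 0% = DMSO only wells and 100% = 100 µM mitoxantrone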
DNA CAG counter = disrupts DNA CAG TO-PRO-1 complex, flagging rCAG hits | d(CAG) DNA oligo TO-PRO-1 dye displacement, fluorescence | shares compounds with rCAG binder | inhibition, % at 3 µM | 94% of 4,300 active;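 active = inhibition above its plate's cutoff, the mean test-well inhibition plus 3 SD, cut at about 4.8% in these data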;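 also: 0% = DNA dye mix with DMSO and 100% = 100 µM mitoxantrone; hits displace the dye from DNA and so lower well fluorescence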
dCAG dye DR = DNA CAG dye complex inhibition, dose response counter-screen | DNA CAG/GTC duplex TO-PRO-1 dye displacement fluorescence | IC50, µM | shares compounds with rCAG binder | 20% of 250 active | AID 686960; in the data active = IC50 below about 10 µM
The depositor's hits bear a star; i = inactive; · = no result given. Compounds with a hit are over-represented: about 3.2% of the library has one in this group of screens.

SMILES	DAGLB inh	rCAG binder	mABHD4 FP	HTRA1 inhibitor	PRMT1 inh	LEDGF integ inh	rCAG binder conf	DNA CAG counter	others
O=C(Nc1ccc2ccccc2c1)c1cc(F)c(F)cc1Cl	-4.8	1.1	-26.6	-25.9	-2.1	3.9	·	·
COC1C=COC2(C)Oc3c(C)c(O)c4c(O)c(c(CN5CCN(C)CC5)c(O)c4c3C2=O)NC(=O)C(C)=CC=CC(C)C(O)C(C)C(O)C(C)C(OC(C)=O)C1C (stereo unspecified)	7.8	37.3*	26.6	34.8	7.5	6.2	33.9	7.5*
Cn1c(SCC(=O)Nc2ccc(S(=O)(=O)Nc3nccs3)cc2)nc2sc3c(c2c1=O)CCCC3	·	74.5*	-57.8	·	5.0	6.0	76.8*	42.5*
COc1cc(NC(=O)CCCn2c(=O)oc3ccccc32)cc(OC)c1	-2.2	3.5	1.2	-6.8	-0.8	0.2	·	·
C[C@@H](C(=O)NCCCCCC(=O)O)n1nnc2ccccc2c1=O	2.5	4.0	-1.9	0.4	-0.8	-0.5	·	·
Cc1cccc2cc3cccc(C)c3nc12	-3.0	1.9	0.3	2.2	0.4	-1.8	·	·
CCOC(=O)N1CCN(S(=O)(=O)N2CCCC(C(=O)NC(C)c3ccccc3)C2)CC1 (stereo unspecified)	1.1	-6.1	-2.9	5.4	-3.3	4.3	·	·
COc1cccc(OCCOc2ccc(/C=C3\C(=N)N4N=C(S(C)(=O)=O)SC4=NC3=O)cc2OC)c1	-0.6	51.5*	-73.8	-14.4	0.7	6.3	90.8*	75.0*
COc1ccc(N(CC(=O)NC2CCCC2)C(=O)c2csnn2)cc1	-0.3	0.6	-0.9	1.0	-2.2	-2.6	·	·
CCCc1c(OCCCOc2ccc(OCC(=O)O)cc2)ccc(C(C)=O)c1O	2.2	60.6*	-15.2	-23.5	0.1	2.8	50.9*	15.7*
Cc1noc(NS(=O)(=O)c2ccc(N/C=C\C(=O)c3ccc(F)cc3)cc2)c1C	·	36.2*	-7.6	·	1.7	-7.2	43.0*	7.9*
Nc1ccc(C(=O)O)c(O)c1	0.4	3.6	15.1	5.6	15.5	-1.4	·	·
CC(C)(C)C(=O)NC1=NN(c2c(Cl)cc(Cl)cc2Cl)C(=O)C1	8.3	43.7*	7.9	-3.8	4.1	-1.4	4.6	3.6
Cc1ccc(NS(=O)(=O)c2ccccc2)c(NS(=O)(=O)c2ccccc2)c1	11.6	48.6*	11.5	-9.4	-3.6	1.5	47.8*	12.5*
CN(C)c1cccc(C(=O)Nc2ccc(S(=O)(=O)Nc3nccs3)cc2)c1	3.2	35.9*	27.7	4.3	0.1	-2.6	28.1	10.0*
Cc1ccc2c(c1)c(CC(=O)Nc1ccc(C)c(F)c1)c(C(=O)O)n2C	10.8	48.8*	10.8	-26.2	0.9	-2.9	44.4*	13.0*
CCOc1ccccc1Nc1nnc(SCC(=O)NC(Cc2c[nH]c3ccccc23)C(=O)O)s1 (stereo unspecified)	3.6	39.2*	12.2	-9.5	-1.6	-2.5	33.2	10.3*
C[C@@H]1CCCCO[C@H](CN(C)C(=O)NC2CCCCC2)[C@@H](C)CN([C@H](C)CO)C(=O)c2cc(NC(=O)c3ccccc3)ccc2O1	-3.8	5.7	1.1	-20.7	-0.5	-1.4	·	·
O=[N+]([O-])c1ccc(Cl)c(S(=O)(=O)Nc2cccc(-c3ccc(N4CCOCC4)nn3)c2)c1	5.0	38.0*	4.6	4.9	-2.5	-0.8	31.9	9.9*
O=S(=O)(N/N=C/c1ccc(Cl)cc1)c1ccc(Cc2ncc(C(F)(F)F)cc2Cl)s1	7.8	45.0*	3.0	-20.2	-0.8	2.6	64.5*	25.6*
Cc1ccc(Oc2ccc(S(=O)(=O)Nc3ccc(C(=O)O)cc3)cc2)cc1	4.2	12.9	-52.6	-6.0	4.3	-0.1	·	·

Compound activity deposited in PubChem BioAssay by The Scripps Research Institute Molecular Screening Center.
